Active and inactive are the calls of the source. The calls are words filed in the database; no cut-off is given here.
What was measured:
[1] = biological target: Calcium/calmodulin-dependent protein kinase type II subunit alpha (Homo sapiens, UniProt Q9UQM7); test: Inhibition of CamK2a (unknown origin)
[2] = biological target: Cyclin-dependent kinase 2/cyclin E1 (Homo sapiens, UniProt P24941); test: Inhibition of CDK2/cyclinE (unknown origin); type: protein-complex assay
[3] = biological target: Serine/threonine-protein kinase Chk2 (Homo sapiens, UniProt O96017); test: Inhibition of CHK2 (unknown origin)
Sequence of Serine/threonine-protein kinase Chk2 (O96017 whole entry): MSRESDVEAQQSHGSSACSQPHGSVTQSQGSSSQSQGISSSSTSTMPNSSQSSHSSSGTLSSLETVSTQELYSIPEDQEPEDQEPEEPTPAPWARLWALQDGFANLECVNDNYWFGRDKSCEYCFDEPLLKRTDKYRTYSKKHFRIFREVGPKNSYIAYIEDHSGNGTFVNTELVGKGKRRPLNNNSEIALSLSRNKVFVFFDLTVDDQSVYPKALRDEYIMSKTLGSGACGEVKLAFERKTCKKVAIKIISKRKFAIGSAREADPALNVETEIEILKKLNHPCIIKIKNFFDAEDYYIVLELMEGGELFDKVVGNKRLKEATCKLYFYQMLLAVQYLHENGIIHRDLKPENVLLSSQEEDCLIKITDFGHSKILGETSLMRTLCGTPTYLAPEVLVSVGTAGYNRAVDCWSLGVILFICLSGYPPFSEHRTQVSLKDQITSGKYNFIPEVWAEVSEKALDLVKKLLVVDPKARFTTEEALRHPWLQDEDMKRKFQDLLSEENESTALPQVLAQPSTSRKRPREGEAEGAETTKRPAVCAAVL

[4] = biological target: Dual specificity tyrosine-phosphorylation-regulated kinase 2 (Homo sapiens, UniProt Q92630); test: Inhibition of DYRK2 (unknown origin)
[5] = biological target: Serine/threonine-protein kinase MARK2 (Homo sapiens, UniProt Q7KZI7); test: Inhibition of EMK1 (unknown origin)
Sequence of Serine/threonine-protein kinase MARK2 (Q7KZI7 whole entry): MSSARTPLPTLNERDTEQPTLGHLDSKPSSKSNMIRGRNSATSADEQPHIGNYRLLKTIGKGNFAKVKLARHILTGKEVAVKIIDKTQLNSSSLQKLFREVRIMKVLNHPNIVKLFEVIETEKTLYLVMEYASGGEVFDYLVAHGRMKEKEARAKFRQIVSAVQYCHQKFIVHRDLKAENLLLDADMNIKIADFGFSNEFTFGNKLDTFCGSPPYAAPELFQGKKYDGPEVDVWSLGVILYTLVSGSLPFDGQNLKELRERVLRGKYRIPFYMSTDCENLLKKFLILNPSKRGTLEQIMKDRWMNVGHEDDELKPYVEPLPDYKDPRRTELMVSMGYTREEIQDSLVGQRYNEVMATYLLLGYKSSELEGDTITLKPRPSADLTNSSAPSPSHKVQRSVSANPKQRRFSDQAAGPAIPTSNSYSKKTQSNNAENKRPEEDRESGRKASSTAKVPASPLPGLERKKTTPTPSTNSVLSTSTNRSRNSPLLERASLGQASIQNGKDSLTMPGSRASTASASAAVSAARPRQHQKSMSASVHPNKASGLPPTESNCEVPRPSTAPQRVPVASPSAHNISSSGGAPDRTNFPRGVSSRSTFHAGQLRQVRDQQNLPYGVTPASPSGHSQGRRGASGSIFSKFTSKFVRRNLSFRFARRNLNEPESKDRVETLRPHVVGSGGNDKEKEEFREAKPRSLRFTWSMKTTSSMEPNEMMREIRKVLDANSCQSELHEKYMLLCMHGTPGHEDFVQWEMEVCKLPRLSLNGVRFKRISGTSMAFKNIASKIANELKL

[6] = biological target: Fibroblast growth factor receptor 3 (Homo sapiens, UniProt P22607); test: Inhibition of FGFR3 (unknown origin)
[7] = biological target: Serine/threonine-protein kinase MARK1 (Homo sapiens, UniProt Q9P0L2); test: Inhibition of MARK1 (unknown origin)
Sequence of Serine/threonine-protein kinase MARK1 (Q9P0L2 whole entry): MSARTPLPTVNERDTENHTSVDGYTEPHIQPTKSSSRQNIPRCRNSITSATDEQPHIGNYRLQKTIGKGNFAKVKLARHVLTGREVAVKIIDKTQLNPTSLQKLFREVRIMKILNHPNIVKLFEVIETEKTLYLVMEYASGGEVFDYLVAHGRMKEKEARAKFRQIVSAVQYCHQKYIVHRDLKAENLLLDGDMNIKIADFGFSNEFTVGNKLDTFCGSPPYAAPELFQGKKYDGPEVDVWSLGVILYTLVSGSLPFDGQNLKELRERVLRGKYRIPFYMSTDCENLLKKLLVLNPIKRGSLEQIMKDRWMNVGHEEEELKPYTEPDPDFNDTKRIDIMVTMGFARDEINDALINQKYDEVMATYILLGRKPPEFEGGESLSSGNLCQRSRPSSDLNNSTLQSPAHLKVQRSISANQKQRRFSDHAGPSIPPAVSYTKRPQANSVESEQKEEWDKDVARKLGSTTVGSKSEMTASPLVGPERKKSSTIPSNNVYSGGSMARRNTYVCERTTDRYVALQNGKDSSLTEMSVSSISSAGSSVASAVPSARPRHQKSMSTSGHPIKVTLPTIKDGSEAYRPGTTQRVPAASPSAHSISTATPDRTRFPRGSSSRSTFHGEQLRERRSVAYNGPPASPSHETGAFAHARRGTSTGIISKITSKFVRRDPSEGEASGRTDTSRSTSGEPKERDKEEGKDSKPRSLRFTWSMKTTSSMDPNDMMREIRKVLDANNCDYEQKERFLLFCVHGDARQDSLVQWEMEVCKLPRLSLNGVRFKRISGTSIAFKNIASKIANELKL

[8] = biological target: Dual specificity mitogen-activated protein kinase kinase 7 (Homo sapiens, UniProt O14733); test: Inhibition of MKK7beta (unknown origin)
Sequence of Dual specificity mitogen-activated protein kinase kinase 7 (O14733 whole entry): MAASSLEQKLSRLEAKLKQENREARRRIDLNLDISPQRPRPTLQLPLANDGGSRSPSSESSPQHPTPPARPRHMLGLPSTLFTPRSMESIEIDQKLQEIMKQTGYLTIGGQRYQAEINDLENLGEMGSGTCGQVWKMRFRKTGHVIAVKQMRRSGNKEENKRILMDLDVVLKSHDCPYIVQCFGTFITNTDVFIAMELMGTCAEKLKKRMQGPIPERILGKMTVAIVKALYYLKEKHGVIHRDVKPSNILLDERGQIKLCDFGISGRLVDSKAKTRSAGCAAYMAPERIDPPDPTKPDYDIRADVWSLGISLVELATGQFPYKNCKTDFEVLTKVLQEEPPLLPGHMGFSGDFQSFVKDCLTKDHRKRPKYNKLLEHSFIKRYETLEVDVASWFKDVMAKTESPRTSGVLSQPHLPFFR

[9] = biological target: Serine/threonine-protein kinase PAK 2 (Homo sapiens, UniProt Q13177); test: Inhibition of PAK2 (unknown origin)
Sequence of Serine/threonine-protein kinase PAK 2 (Q13177 whole entry): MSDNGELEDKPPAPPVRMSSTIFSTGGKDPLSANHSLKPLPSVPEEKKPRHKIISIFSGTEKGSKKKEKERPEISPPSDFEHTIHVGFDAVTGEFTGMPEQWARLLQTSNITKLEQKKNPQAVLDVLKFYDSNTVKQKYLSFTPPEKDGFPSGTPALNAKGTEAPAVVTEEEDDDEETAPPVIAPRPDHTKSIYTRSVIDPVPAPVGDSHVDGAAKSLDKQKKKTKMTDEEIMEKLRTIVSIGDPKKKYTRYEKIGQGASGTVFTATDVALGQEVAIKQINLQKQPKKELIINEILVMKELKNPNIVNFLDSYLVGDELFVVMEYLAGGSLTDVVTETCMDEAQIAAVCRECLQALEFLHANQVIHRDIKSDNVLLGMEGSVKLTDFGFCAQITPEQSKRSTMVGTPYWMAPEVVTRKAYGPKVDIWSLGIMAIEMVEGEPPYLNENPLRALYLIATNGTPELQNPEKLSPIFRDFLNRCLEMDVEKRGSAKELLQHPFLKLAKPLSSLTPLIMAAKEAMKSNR

[10] = biological target: Serine/threonine-protein kinase D2 (Homo sapiens, UniProt Q9BZL6); test: Inhibition of PKD2 (unknown origin)
Sequence of Serine/threonine-protein kinase D2 (Q9BZL6 whole entry): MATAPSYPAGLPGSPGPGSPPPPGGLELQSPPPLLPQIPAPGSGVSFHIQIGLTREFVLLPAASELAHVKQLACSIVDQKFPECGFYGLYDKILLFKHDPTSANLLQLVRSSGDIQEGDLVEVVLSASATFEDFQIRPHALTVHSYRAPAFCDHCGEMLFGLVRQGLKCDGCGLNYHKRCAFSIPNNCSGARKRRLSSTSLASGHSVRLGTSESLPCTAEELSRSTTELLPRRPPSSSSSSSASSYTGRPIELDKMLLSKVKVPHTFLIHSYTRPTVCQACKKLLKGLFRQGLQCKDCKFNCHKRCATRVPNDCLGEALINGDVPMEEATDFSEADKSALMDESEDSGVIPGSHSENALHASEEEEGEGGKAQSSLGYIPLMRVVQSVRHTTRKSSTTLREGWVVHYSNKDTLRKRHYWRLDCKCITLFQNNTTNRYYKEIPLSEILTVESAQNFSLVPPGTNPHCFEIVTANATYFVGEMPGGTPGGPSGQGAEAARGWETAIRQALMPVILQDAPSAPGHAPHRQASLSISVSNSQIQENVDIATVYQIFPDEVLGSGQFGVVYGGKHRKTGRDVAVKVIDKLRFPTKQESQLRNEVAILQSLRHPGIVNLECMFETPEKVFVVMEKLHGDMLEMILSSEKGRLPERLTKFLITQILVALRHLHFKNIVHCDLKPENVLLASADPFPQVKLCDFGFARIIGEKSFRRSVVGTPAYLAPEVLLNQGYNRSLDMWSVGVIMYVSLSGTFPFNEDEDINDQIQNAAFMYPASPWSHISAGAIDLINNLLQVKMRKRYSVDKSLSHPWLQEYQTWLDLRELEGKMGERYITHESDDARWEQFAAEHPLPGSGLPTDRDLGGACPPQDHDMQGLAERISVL

[11] = biological target: Macrophage-stimulating protein receptor (Homo sapiens, UniProt Q04912); test: Inhibition of RON (unknown origin)
[12] = biological target: Serine/threonine-protein kinase 24 (Homo sapiens, UniProt Q9Y6E0); test: Inhibition of STK24 (unknown origin)
Sequence of Serine/threonine-protein kinase 24 (Q9Y6E0 whole entry): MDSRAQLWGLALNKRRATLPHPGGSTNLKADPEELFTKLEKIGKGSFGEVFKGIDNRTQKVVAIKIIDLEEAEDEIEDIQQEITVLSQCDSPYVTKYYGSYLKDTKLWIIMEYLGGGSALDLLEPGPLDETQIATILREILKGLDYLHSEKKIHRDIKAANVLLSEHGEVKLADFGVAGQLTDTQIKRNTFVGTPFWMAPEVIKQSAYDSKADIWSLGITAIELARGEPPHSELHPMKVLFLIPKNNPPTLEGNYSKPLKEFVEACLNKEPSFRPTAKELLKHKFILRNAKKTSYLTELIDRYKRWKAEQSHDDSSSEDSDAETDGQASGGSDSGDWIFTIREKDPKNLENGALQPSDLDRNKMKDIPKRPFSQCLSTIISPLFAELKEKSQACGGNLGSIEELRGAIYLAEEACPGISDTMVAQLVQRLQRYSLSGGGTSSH

[13] = system: NCI-H520; test: Antitumor activity against human NCI-H520 cells harboring TP53 W146 and CDKN2A G G45 mutant xenografted in mouse assessed as tumor growth inhibition at 10 mg/kg, po; type: functional; details: read-out: TGI
Summary of the method: (§1)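 Human tumor xenografts in mice were dosed orally at the indicated mg/kg. Tumor volume was measured with calipers as (L×W×W)/2. %TGI = 100 × [1 − (AUC treatment/d)/(AUC vehicle/d)], using the area under the fitted tumor-growth curve per day for each dose group relative to vehicle.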

[14] = system: NCI-H69; test: Antitumor activity against human NCI-H69 cells harboring RBI E748/PK3CA G106_R108/TP53 E171 mutant xenografted in mouse assessed as tumor growth inhibition at 10 mg/kg, po; type: functional; details: read-out: TGI; summary of the method: as §1
[15] = system: 888-mel; test: Antiproliferative activity against human 888-mel cells assessed reduction in cell viability incubated for 4 days in presence of 4-(2-(1H-indazol-4-yl)-6-((4-(methylsulfonyl)piperazin-1-yl)methyl)thieno[3,2-d]pyrimidin-4-yl)morpholine by celltiter-glo assay; type: functional; details: time 4 day
Summary of the method: (§2)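 4-day CellTiter-Glo viability read-out on melanoma lines, cells exposed to increasing concentrations of each inhibitor alone and in combination.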

[16] = system: A2058; test: Antiproliferative activity against human A2058 cells assessed reduction in cell viability incubated for 4 days in presence of 4-(2-(1H-indazol-4-yl)-6-((4-(methylsulfonyl)piperazin-1-yl)methyl)thieno[3,2-d]pyrimidin-4-yl)morpholine by celltiter-glo assay; type: functional; details: time 4 day; summary of the method: as §2
[17] = system: COLO-829; test: Antiproliferative activity against human COLO-829 cells assessed reduction in cell viability incubated for 4 days in presence of 4-(2-(1H-indazol-4-yl)-6-((4-(methylsulfonyl)piperazin-1-yl)methyl)thieno[3,2-d]pyrimidin-4-yl)morpholine by celltiter-glo assay; type: functional; details: time 4 day; summary of the method: as §2
[18] = system: 888-mel; test: Inhibition of PI3K/MEK signaling pathway in human 888-mel cells assessed as decrease in AKT phosphorylation by incubated for 24 hrs by Western blot analysis; type: cell-based
[19] = system: DLD-1; test: Antitumor activity against human DLD-1 cells xenografted in mouse assessed as tumor growth inhibition at 3 mg/kg, po administered once a day for 21 days; type: functional; details: DLD-1, 504 h, time 21 day, read-out: TGI
Summary of the method: (§3)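 Human tumor xenografts in mice. Drugs given orally, as single agents or combined with the PI3K inhibitor. Schedules were daily (QD) or every third day (Q3D) over 21 days. Tumor volume was measured by caliper as (L×W×W)/2. %TGI = 100×[1 − AUC(treatment/d)/AUC(vehicle/d)] from fitted growth curves, with group means. Tumor lysates were immunoblotted for pS6.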

[20] = system: A2058; test: Antitumor activity against human A2058 cells xenografted in mouse assessed as tumor growth inhibition at 20 mg/kg, po administered every third day for 21 days; type: functional; details: A2058, 504 h, time 21 day, read-out: TGI; summary of the method: as §3
[21] = system: DLD-1; test: Antitumor activity against human DLD-1 cells xenografted in mouse assessed as tumor growth inhibition at 15 mg/kg, po administered once a day for 21 days in presence of 4-(2-(1H-indazol-4-yl)-6-((4-(methylsulfonyl)piperazin-1-yl)methyl)thieno[3,2-d]pyrimidin-4-yl)morpholine; type: functional; details: DLD-1, 504 h, time 21 day, read-out: TGI; summary of the method: as §3
[22] = system: NCI-H2122; test: Antitumor activity against human NCI-H2122 cells xenografted in mouse assessed as tumor growth inhibition at 15 mg/kg, po administered every third day for 21 days in presence of 4-(2-(1H-indazol-4-yl)-6-((4-(methylsulfonyl)piperazin-1-yl)methyl)thieno[3,2-d]pyrimidin-4-yl)morpholine; type: functional; details: NCI-H2122, 504 h, time 21 day, read-out: TGI
Summary of the method: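 Dosing was oral, every third day (Q3D) across 21 days, with single agents or the MEK plus PI3K combination in NCI-H2122 xenograft mice. Tumor volume was calculated as (L×W×W)/2 from caliper measurements. %TGI was derived from fitted-curve AUC per day relative to vehicle, with body weight monitored.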

[23] = system: 888-mel; test: Inhibition of ERK phosphorylation in human 888-mel cells preincubated for 24 hrs followed by compound washout and measured after 2 hrs in presence of 4-(2-(1H-indazol-4-yl)-6-((4-(methylsulfonyl)piperazin-1-yl)methyl)thieno[3,2-d]pyrimidin-4-yl)morpholine by immunoblotting analysis; type: cell-based
Summary of the method: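 The medium was then exchanged to remove compound. Lysates were prepared 2 and 24 h after washout and immunoblotted for cleaved PARP, p-AKT and p-ERK using HRP secondary antibody and ECL.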

[24] = system: 888-mel; test: Inhibition of S6 phosphorylation in human 888-mel cells incubated for 24 hrs in presence of 4-(2-(1H-indazol-4-yl)-6-((4-(methylsulfonyl)piperazin-1-yl)methyl)thieno[3,2-d]pyrimidin-4-yl)morpholine by immunoblotting analysis; type: cell-based
[25] = system: A2058; test: (§4) Antitumor activity against human A2058 cells harboring BRAF V600E/PTEN deletion mutant xenografted in mouse assessed as decrease in cyclin D1 level at 15 mg/kg, po administered every third day for 21 days and measured after 8 hrs post dose in presence of 4-(2-(1H-indazol-4-yl)-6-((4-(methylsulfonyl)piperazin-1-yl)methyl)thieno[3,2-d]pyrimidin-4-yl)morpholine by Western blot analysis; type: functional, organism-based; details: time 512.0 hrs
[26] = system: A2058; test: as §4, with “as suppression of ERK phosphorylation” for “as decrease in cyclin D1 level”, “after 72” for “after 8”; type: functional, organism-based; details: time 576.0 hrs
[27] = system: A2058; test: Antitumor activity against human A2058 cells harboring BRAF V600E/PTEN deletion mutant xenografted in mouse assessed as suppression of AKT phosphorylation at 15 mg/kg, po administered every third day for 21 days and measured after 72 hrs post dose by Western blot analysis; type: functional, organism-based; details: time 576.0 hrs

Sequence of Calcium/calmodulin-dependent protein kinase type II subunit alpha (Q9UQM7 whole entry): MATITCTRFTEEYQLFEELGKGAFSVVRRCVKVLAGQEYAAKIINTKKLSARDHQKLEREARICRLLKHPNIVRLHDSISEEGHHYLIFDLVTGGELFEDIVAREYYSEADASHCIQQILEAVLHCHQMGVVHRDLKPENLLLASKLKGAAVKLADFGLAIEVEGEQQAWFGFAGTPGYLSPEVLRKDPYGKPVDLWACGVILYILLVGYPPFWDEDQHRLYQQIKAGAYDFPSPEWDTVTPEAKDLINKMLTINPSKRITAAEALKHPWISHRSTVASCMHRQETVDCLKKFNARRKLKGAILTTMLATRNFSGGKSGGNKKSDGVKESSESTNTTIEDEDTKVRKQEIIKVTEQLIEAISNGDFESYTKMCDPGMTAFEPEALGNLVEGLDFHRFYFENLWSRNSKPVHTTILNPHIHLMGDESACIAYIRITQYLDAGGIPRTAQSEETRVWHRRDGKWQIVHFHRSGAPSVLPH

SMILES: O=C(c1ccc(F)c(F)c1Nc1ccc(I)cc1F)N1CC(O)([C@@H]2CCCCN2)C1 [COBIMETINIB]
- IC50 [1]: > 10 µM
- IC50 [2]: > 10 µM
- IC50 [3]: > 10 µM
- IC50 [4]: > 10 µM
- IC50 [5]: > 10 µM
- IC50 [6]: > 10 µM
- IC50 [7]: > 10 µM
- IC50 [8]: > 10 µM
- IC50 [9]: > 10 µM
- IC50 [10]: > 10 µM
- IC50 [11]: > 10 µM
- IC50 [12]: > 10 µM
- inhibition in vivo at 10 mg/kg [13]: 21%
- inhibition in vivo at 10 mg/kg [14]: 38%
- Activity [15]: 60%
- Activity [16]: 60%
- Activity [17]: 60%
- inhibition [18]: Active
- inhibition in vivo at 3 mg/kg [19]: 47%
- inhibition in vivo at 20 mg/kg [20]: 34%
- inhibition in vivo at 15 mg/kg [21]: 69%
- inhibition in vivo at 15 mg/kg [22]: 156%
- inhibition [23]: Active
- inhibition [24]: Active
- Activity [25]: Active
- Activity [26]: Active
- Activity [27]: Active
